{"source": "ChEMBL document CHEMBL1154735", "about": "“A strategy to minimize reactive metabolite formation: discovery of (S)-4-(1-cyclopropyl-2-methoxyethyl)-6-[6-(difluoromethoxy)-2,5-dimethylpyridin-3-ylamino]-5-oxo-4,5-dihydropyrazine-2-carbonitrile as a potent, orally bioavailable corticotropin-releasing factor-1 receptor antagonist” (J Med Chem, 2009)", "key": {"[1]": {"assay": "Clearance in Sprague-Dawley rat at 2 mg/kg, iv after 0.17 to 24 hrs by LC/MS/MS analysis", "type": "ADME, organism-based", "parameters": "dose 2 mg/kg, route intravenous", "settings": "in vivo"}, "[2]": {"assay": "Oral bioavailability in Sprague-Dawley rat at 10 mg/kg dosed as aqueous suspension of 1% polysorbate 80 in 0.5% methylcellulose after 0.25 to 24 hrs by LC/MS/MS analysis", "type": "ADME, organism-based", "settings": "in vivo"}, "[3]": {"assay": "AUC in Sprague-Dawley rat at 10 mg/kg, po dosed as aqueous suspension of Labrafil M 1944CS/DMAC/polysorbate 80, 85:10:5 (v/v) after 0.25 to 24 hrs by LC/MS/MS analysis", "type": "ADME, organism-based", "parameters": "time 0.25-24 hr, dose 10 mg/kg, route oral", "settings": "plasma"}, "[4]": {"assay": "Octanol-water partition coefficient, log D at pH 7.4", "type": "physicochemical", "summary_of_the_method": "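Partitioning between octanol and water at pH 7.4.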"}, "[5]": {"assay": "Aqueous solubility at pH 6.5", "type": "physicochemical"}, "Liver microsomes [6]": {"system": "Liver microsomes", "assay": "Metabolic stability in NADPH-fortified rat liver microsomes assessed as pyrazinone oxidation metabolite formation at 10 uM after 30 mins by HPLC/UV/MS analysis", "type": "ADME, Microsome", "settings": "0.5 h", "summary_of_the_method": "(§1)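 Pooled rat or human liver microsomes 1 mg/mL, 10 μM substrate, 100 mM potassium phosphate pH 7.4, 37 °C, started with NADPH-regenerating system (1.3 mM NADP+, 3.3 mM glucose-6-phosphate, 3.3 mM MgCl2, 0.5 U/mL G6PDH); GSH 5 mM in trapping runs. Sampled 0 and 30 min, acetonitrile quench; abundance as UV peak area (330–340 nm) fraction of all drug-related components by HPLC/UV/MS.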"}, "Liver microsomes [7]": {"system": "Liver microsomes", "assay": "Metabolic stability in NADPH-fortified rat liver microsomes assessed as GSH adduct formation at 10 uM after 30 mins by HPLC/UV/MS analysis", "type": "ADME, Microsome", "settings": "0.5 h", "summary_of_the_method": "as §1"}, "[8]": {"assay": "Fraction unbound in human serum after 3 to 7 hrs by equilibrium dialysis", "type": "ADME, cell-free", "summary_of_the_method": "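Human serum spiked with compound, equilibrium-dialysed against isotonic phosphate buffer for 3 or 7 h (depending on system) at 37 °C; both sides measured by LC/MS/MS, unbound fraction as buffer/serum concentration ratio.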"}, "[9]": {"assay": "Drug metabolism in bile duct cannulated Sprague-Dawley rat assessed as GSH adduct formation in bile at 20 mg/kg, po after 24 hrs by HPLC/UV/MS analysis", "type": "ADME, organism-based", "parameters": "dose 20 mg/kg, route oral", "settings": "in vivo", "summary_of_the_method": "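Male Sprague–Dawley bile duct cannulated rats (n = 3) dosed orally at 20 mg/kg in PEG/ethanol 90:10; vehicle-dosed controls (n = 3). Bile and urine pooled over 0–24 h, acetonitrile-precipitated and profiled by HPLC/UV/MS (Hydro-RP column, PDA 200–550 nm, positive-ion full and data-dependent scans).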"}, "[10]": {"assay": "Displacement of [125I]sauvagine from CRF2 receptor in porcine choroid plexus homogenate by binding titration assay", "type": "tissue-based, Sus scrofa", "summary_of_the_method": "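Porcine choroid plexus homogenate; inhibition of [125I]-sauvagine binding measured in a titration format.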"}, "Rattus norvegicus [11]": {"system": "Rattus norvegicus", "assay": "Total plasma concentration in Sprague-Dawley rat at 1.8 mg/kg, po after 1 to 3 hrs by LC/MS/MS analysis", "type": "ADME, organism-based", "parameters": "dose 1.8 mg/kg, route oral", "settings": "in vivo"}, "Rattus norvegicus [12]": {"system": "Rattus norvegicus", "assay": "Total plasma concentration in Sprague-Dawley rat at 3 mg/kg, po after 1 to 3 hrs by LC/MS/MS analysis", "type": "ADME, organism-based", "parameters": "dose 3 mg/kg, route oral", "settings": "in vivo"}, "Rattus norvegicus [13]": {"system": "Rattus norvegicus", "assay": "Plasma free concentration in Sprague-Dawley rat at 0.56 mg/kg, po after 1 to 3 hrs by LC/MS/MS analysis", "type": "ADME, organism-based", "parameters": "dose 0.56 mg/kg, route oral", "settings": "in vivo"}, "Rattus norvegicus [14]": {"system": "Rattus norvegicus", "assay": "Ex vivo receptor occupancy of CRF1 receptor in Sprague-Dawley rat brain parietal assessed as inhibition of [125I]sauvagine binding at 1 mg/kg, po after 90 mins by autoradiography", "type": "functional", "settings": "1.5 h"}, "Rattus norvegicus [15]": {"system": "Rattus norvegicus", "assay": "Ex vivo receptor occupancy of CRF1 receptor in Sprague-Dawley rat brain parietal assessed as inhibition of [125I]sauvagine binding at 1.8 mg/kg, po after 90 mins by autoradiography", "type": "functional", "settings": "1.5 h"}, "Rattus norvegicus [16]": {"system": "Rattus norvegicus", "assay": "Ex vivo receptor occupancy of CRF1 receptor in Sprague-Dawley rat brain parietal assessed as inhibition of [125I]sauvagine binding at 3 mg/kg, po after 90 mins by autoradiography", "type": "functional", "settings": "1.5 h"}, "Rattus norvegicus [17]": {"system": "Rattus norvegicus", "assay": "Anxiolytic activity in Sprague-Dawley rat assessed as decrease in exit latency at 1 mg/kg, po after 60 mins by defensive withdrawal test relative to control", "type": "functional", "parameters": "scale not given: the % may be the effect or the level left", "summary_of_the_method": "(§2)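 Rats placed in a darkened chamber within an open illuminated field; time to emerge measured 60 min after oral dosing (0.56–3 mg/kg), n = 8; percent decrease in exit latency versus vehicle-treated animals, p < 0.05 significance.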"}, "Rattus norvegicus [18]": {"system": "Rattus norvegicus", "assay": "Anxiolytic activity in Sprague-Dawley rat assessed as decrease in exit latency at 1.8 mg/kg, po after 60 mins by defensive withdrawal test relative to control", "type": "functional", "parameters": "scale not given: the % may be the effect or the level left", "summary_of_the_method": "as §2"}, "[19]": {"assay": "Clearance in Beagle dog at 2 mg/kg, iv after 0.17 to 24 hrs by LC/MS/MS analysis", "type": "ADME, organism-based, Canis lupus familiaris", "parameters": "dose 2 mg/kg, route intravenous", "settings": "in vivo", "summary_of_the_method": "(§3)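 Male beagle dogs (n = 4), 2 mg/kg iv in propylene glycol:ethanol 90:10 (v/v), 1 mL/kg infused over 5 min at 0.2 mL/kg/min; femoral vein blood at 0.17–24 h; plasma frozen at –20 °C, analysed by LC/MS/MS.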"}, "[20]": {"assay": "Volume of distribution at steady state in Beagle dog at 2 mg/kg, iv after 0.17 to 24 hrs by LC/MS/MS analysis", "type": "ADME, organism-based, Canis lupus familiaris", "parameters": "dose 2 mg/kg, route intravenous", "settings": "in vivo, read-out: Vdss", "summary_of_the_method": "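Male beagle dogs (n = 4) given 2 mg/kg iv in propylene glycol:ethanol 90:10 (v/v), 1 mL/kg infused over 5 min at 0.2 mL/kg/min. Plasma stored at –20 °C and analysed by LC/MS/MS after acetonitrile precipitation.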"}, "[21]": {"assay": "Half life in Beagle dog at 2 mg/kg, iv by LC/MS/MS analysis", "type": "ADME, organism-based, Canis lupus familiaris", "parameters": "dose 2 mg/kg, route intravenous", "settings": "in vivo", "summary_of_the_method": "as §3"}, "[22]": {"assay": "AUC in Beagle dog at 2 mg/kg, po dosed as […] after 0.25 to 24 hrs by LC/MS/MS analysis", "type": "ADME, organism-based, Canis lupus familiaris", "parameters": "time upper 24 hr, time lower 0.25 hr, dose 2 mg/kg, route oral", "settings": "in vivo"}, "[23]": {"assay": "Oral bioavailability in Beagle dog at 2 mg/kg dosed as aqueous suspension of 1% polysorbate 80 in 0.5% methylcellulose after 0.25 to 24 hrs by LC/MS/MS analysis", "type": "ADME, organism-based, Canis lupus familiaris", "settings": "in vivo"}, "[24]": {"assay": "Cmax in Beagle dog at 3 mg/kg, po dosed as aqueous suspension of Labrafil M 1944CS/DMAC/polysorbate 80, 85:10:5 (v/v) after 2 to 4 hrs by LC/MS/MS analysis", "type": "ADME, organism-based, Canis lupus familiaris", "parameters": "dose 3 mg/kg, route oral", "settings": "in vivo", "summary_of_the_method": "(§4)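 Fasted male beagle dogs dosed orally at 1 mL/kg: 2 mg/kg as 0.2% polysorbate 80 in 0.5% methylcellulose suspension (n = 4) or 3 mg/kg in Labrafil M 1944CS/DMAC/polysorbate 80 85:10:5 (n = 2). Femoral vein blood 0.25–24 h; plasma by LC/MS/MS.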"}, "[25]": {"assay": "Oral bioavailability in Beagle dog at 3 mg/kg, po dosed as aqueous suspension of Labrafil M 1944CS/DMAC/polysorbate 80, 85:10:5 (v/v) after 0.25 to 24 hrs by LC/MS/MS analysis", "type": "ADME, organism-based, Canis lupus familiaris", "settings": "in vivo", "summary_of_the_method": "as §4"}, "Rattus norvegicus [26]": {"system": "Rattus norvegicus", "assay": "Ex vivo receptor occupancy of CRF1 receptor in po dosed Sprague-Dawley rat brain parietal assessed as inhibition of [125I]sauvagine binding after 90 mins by autoradiography", "type": "functional, organism-based"}}}
{"compound": "COC[C@H](C1CC1)n1cc(C#N)nc(Nc2cc(C)c(OC(F)F)nc2C)c1=O", "values": [{"measurement": "clearance", "setting": "[1]", "value": 29, "unit": "mL/min/kg"}, {"measurement": "bioavailability", "setting": "[2]", "value": 31, "unit": "%"}, {"measurement": "AUC", "setting": "[3]", "value": 8.8, "unit": "µM·h"}, {"measurement": "logD", "setting": "[4]", "value": 3.9}, {"measurement": "solubility", "setting": "[5]", "value": 4, "unit": "µg/mL"}, {"measurement": "Activity", "setting": "Liver microsomes [6]", "value": "< 1", "unit": "%"}, {"measurement": "Activity", "setting": "Liver microsomes [7]", "value": 3, "unit": "%"}, {"measurement": "fraction unbound", "setting": "[8]", "value": 0.035}, {"measurement": "Activity", "setting": "[9]", "value": 0.1, "unit": "%"}, {"measurement": "IC50", "setting": "[10]", "value": "> 10", "unit": "µM"}, {"measurement": "concentration", "setting": "Rattus norvegicus [11]", "value": 83, "unit": "nM"}, {"measurement": "concentration", "setting": "Rattus norvegicus [12]", "value": 140, "unit": "nM"}, {"measurement": "Cp(f)", "setting": "Rattus norvegicus [13]", "value": 0.84, "unit": "nM"}, {"measurement": "inhibition in vivo at 1 mg/kg", "setting": "Rattus norvegicus [14]", "value": 43, "unit": "%"}, {"measurement": "inhibition in vivo at 1.8 mg/kg", "setting": "Rattus norvegicus [15]", "value": 71, "unit": "%"}, {"measurement": "inhibition in vivo at 3 mg/kg", "setting": "Rattus norvegicus [16]", "value": 80, "unit": "%"}, {"measurement": "Activity", "setting": "Rattus norvegicus [17]", "value": 28, "unit": "%"}, {"measurement": "Activity", "setting": "Rattus norvegicus [18]", "value": 60, "unit": "%"}, {"measurement": "clearance", "setting": "[19]", "value": 7.3, "unit": "mL/min/kg"}, {"measurement": "Vd", "setting": "[20]", "value": 13, "unit": "L/kg"}, {"measurement": "half-life", "setting": "[21]", "value": 30, "unit": "h"}, {"measurement": "AUC", "setting": "[22]", "value": 7.6, "unit": "µM·h"}, {"measurement": "bioavailability", "setting": "[23]", "value": 53, "unit": "%"}, {"measurement": "Cmax", "setting": "[24]", "value": 1400, "unit": "nM"}, {"measurement": "bioavailability", "setting": "[25]", "value": 70, "unit": "%"}, {"measurement": "Activity", "setting": "Rattus norvegicus [26]", "value": "Dose-dependent effect"}]}
